For data set [1], the target named is T1, DNMT1 (Homo sapiens, UniProt P26358). The experiment in a line: Radioactive SPA, DNMT1, 40-mer hemi-methylated DNA. The data set is classed as biochemical. The settings on record: read-out: DNMT1 IC50.
A further data set relates to MV4–11 xenograft. Description: Subcutaneous MV4–11 xenograft. Type of data set: in vivo, mouse.
For data set [2], the system named is AML cells (MV4–11, GDM-1, SKM-1). Description: Western blotting. Type of data set: cell-based, human. In a few lines: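 Cells plated in 15-cm dishes 24 h before treatment with 0.1% DMSO or compound (6-point, fivefold serial dilution); GDM-1 cells were treated 2 d at 3.2–10,000 nM. Blots probed with IRDye secondary antibodies and imaged on a LI-COR Odyssey. Total H2AX (and vinculin for GDM-1) served as loading controls.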
On the technique in general: Immunoblotting shows a protein as a band on a membrane.

Data set [3] relates to 51 hematologic cancer cell lines. Description: 6-d proliferation, panel of 51 hematologic cancer cell lines. The data set is classed as cell-based, human. An outline of the steps:
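6-d proliferation run by Horizon Discovery on its 2D OncoSignature panel. Compound given as a 10-point, threefold serial dilution, in triplicate. Growth-death index (GDI) runs from −100 (complete cell death) to 100 (no inhibition). Growth IC50 (gIC50) and GDI are reported per line.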

Data set [4] relates to MV4–11 cells. Description: Global DNA methylation. The data set is classed as cell-based, human. The settings on record: MV4–11, day 4. An outline of the steps: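 MV4–11 cells plated in 10-cm dishes 24 h before treatment with 0.1% DMSO or compound (8-point, threefold serial dilution). Global 5-methylcytosine was measured, and treated values were normalized to vehicle control.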

The nature of data set [5]: Peripheral blood cell counts, SKM-1 study. Type of data set: in vivo, mouse. An outline of the steps:
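SKM-1 xenograft mice. Compound given s.c. twice daily in 10% captisol (pH 4.5–5); reference agent i.p. three times weekly; both at 10 ml kg⁻¹. Blood counts taken at end of dosing (day 28) and after 27 d recovery (day 55), n = 5 per group. One-way ANOVA with Dunnett's test, adjusted P; log₁₀-transformed where variances were unequal.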

The next data set deals with SKM-1 xenograft. The experiment in a line: Subcutaneous SKM-1 xenograft. Type of data set: in vivo, mouse.
Data set [6] relates to MV4–11 human systemic AML model. The experiment in a line: Disseminated MV4–11 AML model, survival. The data set is classed as in vivo, mouse. Conditions: 30 d of dosing.
Data set [7] relates to MV4–11 cells. Description: Cell growth–death assay, MV4–11. Type of data set: cell-based, human.
In the next data set the test system is H1507Y mutant DNMT1. Description: Radioactive SPA, H1507Y DNMT1. Type of data set: biochemical, human.
Data set [8] concerns the target other methyltransferases (n = 34). Description: Methyltransferase selectivity panel. The data set is classed as biochemical. Conditions: read-out: IC50 values, methyltransferase panel. An outline of the steps:
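Methyltransferase panel run at Reaction Biology with HotSpot technology in IC50 format (10-point, threefold serial dilution).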

For data set [9] the following is noted: mouse, in vivo, sc.
Another data set in a line: Mouse pharmacokinetics. The data set is classed as in vivo. Conditions: mice. In a few lines: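 Naive mice, 3 per group, each given a single dose: 2 mg kg⁻¹ i.v. (male CD-1), 2 mg kg⁻¹ s.c. (male C57/BL6) or 30 mg kg⁻¹ s.c. (female Nu/Nu). Composite blood samples were taken over 24 h and measured by HPLC–MS/MS. Parameters came from noncompartmental analysis of mean blood concentration–time profiles; AUC by linear trapezoidal rule.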

The target in the next data set is kinases (n = 369). The experiment in a line: Kinase selectivity panel. Type of data set: biochemical. The settings on record: read-out: IC50 values, kinase panel, panel tested at 10 μM. In a few lines: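 Kinase panel run at Reaction Biology with HotSpot technology, compound at a single concentration of 10 μM. PIM1, PKD2/PRKD2 and DYRK2 were run in IC50 format (10-point, threefold serial dilution).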

In the next data set the target is Murine DNMT1 (731–1602) (Mus musculus, UniProt P13864). The experiment in a line: Investigation of covalent adduct. The data set is classed as binding. The settings on record: 25 μM, 20 h, hemi-methylated DNA. In a few lines:
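Murine DNMT1 (731–1602, 5.6 μM) incubated 20 h with 14-mer hemi-methylated DNA duplex (25 μM), with or without compound (25 μM). Buffer: 20 mM Tris pH 7.5, 50 mM NaCl, 5 mM DTT, 20% glycerol, 2.5% DMSO. Aliquots diluted fivefold in 0.05% TFA/0.1% formic acid; 20 pmol protein analysed by intact-mass TOF LC–MS for adducts.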

A further data set addresses DNMT1 in HepG2 cells (Homo sapiens, UniProt P26358). Description: Cellular thermal shift assay. The settings on record: HepG2, 90 min. The data set is classed as cell-based.
The subject of a further data set is SKM-1 tumors. The experiment in a line: Pharmacodynamics in SKM-1 tumors. The data set is classed as in vivo, mouse. The settings on record: SKM-1, 45 mg kg^−1, 8 d of dosing. An outline of the steps:
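SKM-1 subcutaneous xenografts in NOD-scid mice, 3 per group (24 total). Compound given s.c. twice daily in 10% captisol (pH 4.5–5) at 10 ml kg⁻¹. Tumors and blood collected 6 h after the last dose on day 8.5. Tumors assayed for global 5-methylcytosine; blood drug levels by HPLC–MS/MS after acetonitrile precipitation.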

The test system of data set [10] is bacterial M.SssI CpG DNMT. Conditions: cited from earlier work.
The subject of data set [11] is DNMT1. The settings on record: cited from earlier work.
The subject of a further data set is DNMT3A. The settings on record: cited from earlier work.
Another data set deals with Gla1. The experiment in a line: Gla1 counter screen. Type of data set: biochemical. The settings on record: read-out: Gla1 IC50; n = 40.
A short description of data set [12]: Compound stability in media without or with cells. Type of data set: physicochemical. Conditions: 1,000 nM, media without or with MV4–11 cells, 37 °C. In a few lines: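 MV4–11 cells, or media alone, plated 24 h before adding compound (100 or 1000 nM) and incubated at 37 °C. Remaining compound was quantified by LC-MS/MS.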
Data set [13] concerns hemi-methylated hairpin oligonucleotide. The experiment in a line: DNA binding assay. In a few lines: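 Differential scanning fluorimetry on hemi-methylated hairpin oligonucleotide (200 nM) with 100 μM compound or DMSO. Ramp 25–95 °C at 1 °C min⁻¹, fluorescence read after each step. n = 2 biologically independent experiments, two technical replicates each.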
The target in data set [14] is T1, DNMT1. Description: Reversibility by rapid dilution. Type of data set: biochemical. The settings on record: 100-fold rapid dilution. An outline of the steps: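 DNMT1 preincubated 20 min with compound, then the complex was diluted 100-fold by adding substrates. Activity recovery was followed over 70 min by quenching at time points after dilution. Data were fit to a fixed steady-state velocity equation.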

In the next data set the target is DNMT1 (729-1600) (human, UniProt P26358 729-1600). The experiment in a line: X-ray crystallography.

A value given as a limit tells only on which side of the number the result lay.

The source of these data is publication PMC8594913 (Nature cancer, 2021).

One may read the IC50 as the concentration at which inhibition is half-maximal.

T1 sequence (P26358 whole entry): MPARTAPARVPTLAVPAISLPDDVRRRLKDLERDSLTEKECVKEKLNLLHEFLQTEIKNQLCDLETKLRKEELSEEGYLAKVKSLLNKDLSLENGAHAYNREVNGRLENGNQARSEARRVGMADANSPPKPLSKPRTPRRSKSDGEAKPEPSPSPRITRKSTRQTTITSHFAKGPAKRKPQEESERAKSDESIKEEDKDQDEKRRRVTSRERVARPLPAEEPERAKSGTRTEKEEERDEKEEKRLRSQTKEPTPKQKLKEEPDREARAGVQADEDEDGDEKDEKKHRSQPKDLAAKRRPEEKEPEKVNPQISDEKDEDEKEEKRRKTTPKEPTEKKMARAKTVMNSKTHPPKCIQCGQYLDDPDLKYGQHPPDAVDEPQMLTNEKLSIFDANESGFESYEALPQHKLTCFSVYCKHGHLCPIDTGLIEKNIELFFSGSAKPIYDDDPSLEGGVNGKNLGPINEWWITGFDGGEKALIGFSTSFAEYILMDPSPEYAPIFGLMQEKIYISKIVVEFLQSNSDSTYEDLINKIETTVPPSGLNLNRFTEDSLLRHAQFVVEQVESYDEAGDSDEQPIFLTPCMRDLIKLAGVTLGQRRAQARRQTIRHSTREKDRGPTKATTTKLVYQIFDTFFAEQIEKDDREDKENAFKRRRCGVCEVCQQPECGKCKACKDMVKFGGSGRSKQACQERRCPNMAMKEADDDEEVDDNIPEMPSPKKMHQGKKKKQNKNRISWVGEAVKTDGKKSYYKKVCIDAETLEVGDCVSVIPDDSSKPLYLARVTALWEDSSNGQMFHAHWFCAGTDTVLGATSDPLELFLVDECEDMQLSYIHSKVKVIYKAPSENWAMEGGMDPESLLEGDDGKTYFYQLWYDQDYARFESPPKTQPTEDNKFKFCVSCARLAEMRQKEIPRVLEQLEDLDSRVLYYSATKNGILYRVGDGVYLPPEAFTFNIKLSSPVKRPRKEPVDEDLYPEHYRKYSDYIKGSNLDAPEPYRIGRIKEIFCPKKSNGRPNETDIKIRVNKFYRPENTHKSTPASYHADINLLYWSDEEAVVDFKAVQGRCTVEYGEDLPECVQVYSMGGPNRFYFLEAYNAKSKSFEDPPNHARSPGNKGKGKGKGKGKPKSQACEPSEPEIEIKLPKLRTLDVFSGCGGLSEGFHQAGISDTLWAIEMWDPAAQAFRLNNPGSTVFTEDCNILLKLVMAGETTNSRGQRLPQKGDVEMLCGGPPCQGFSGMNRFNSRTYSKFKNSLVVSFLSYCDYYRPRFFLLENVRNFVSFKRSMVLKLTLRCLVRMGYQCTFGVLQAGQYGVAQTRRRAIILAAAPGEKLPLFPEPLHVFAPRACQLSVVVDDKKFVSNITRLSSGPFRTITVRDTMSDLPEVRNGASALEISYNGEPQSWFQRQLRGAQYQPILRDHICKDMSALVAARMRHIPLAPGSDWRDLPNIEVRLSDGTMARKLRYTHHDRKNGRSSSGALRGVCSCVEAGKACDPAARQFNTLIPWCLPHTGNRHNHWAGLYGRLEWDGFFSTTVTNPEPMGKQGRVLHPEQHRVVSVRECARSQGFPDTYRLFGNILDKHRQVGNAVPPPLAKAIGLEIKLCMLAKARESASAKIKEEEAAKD
DNMT1 in HepG2 cells, sequence (P26358 whole entry): as above
DNMT1 (729-1600), sequence (P26358 729-1600): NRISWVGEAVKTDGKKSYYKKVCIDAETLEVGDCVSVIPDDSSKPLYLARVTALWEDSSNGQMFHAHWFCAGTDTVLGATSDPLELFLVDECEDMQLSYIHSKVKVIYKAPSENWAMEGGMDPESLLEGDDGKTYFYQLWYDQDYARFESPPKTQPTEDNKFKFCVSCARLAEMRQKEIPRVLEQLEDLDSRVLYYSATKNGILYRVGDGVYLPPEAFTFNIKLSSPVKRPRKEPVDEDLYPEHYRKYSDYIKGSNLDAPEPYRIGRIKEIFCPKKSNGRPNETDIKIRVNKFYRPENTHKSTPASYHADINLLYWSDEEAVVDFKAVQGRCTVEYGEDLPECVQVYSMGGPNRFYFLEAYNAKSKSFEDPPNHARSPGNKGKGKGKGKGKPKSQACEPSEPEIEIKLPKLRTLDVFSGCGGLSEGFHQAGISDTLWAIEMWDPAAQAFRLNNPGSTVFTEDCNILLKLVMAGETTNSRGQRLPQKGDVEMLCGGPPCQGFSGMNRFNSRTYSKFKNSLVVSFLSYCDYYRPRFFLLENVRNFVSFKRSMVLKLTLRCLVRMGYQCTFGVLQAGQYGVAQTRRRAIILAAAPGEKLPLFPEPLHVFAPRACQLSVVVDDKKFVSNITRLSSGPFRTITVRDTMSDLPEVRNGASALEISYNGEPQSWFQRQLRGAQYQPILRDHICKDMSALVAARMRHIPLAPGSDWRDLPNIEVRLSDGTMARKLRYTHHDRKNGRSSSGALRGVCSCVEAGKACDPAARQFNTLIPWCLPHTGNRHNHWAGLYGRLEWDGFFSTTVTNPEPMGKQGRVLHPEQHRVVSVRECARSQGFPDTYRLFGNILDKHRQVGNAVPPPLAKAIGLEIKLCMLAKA
Murine DNMT1 (731–1602), sequence (P13864 731-1602): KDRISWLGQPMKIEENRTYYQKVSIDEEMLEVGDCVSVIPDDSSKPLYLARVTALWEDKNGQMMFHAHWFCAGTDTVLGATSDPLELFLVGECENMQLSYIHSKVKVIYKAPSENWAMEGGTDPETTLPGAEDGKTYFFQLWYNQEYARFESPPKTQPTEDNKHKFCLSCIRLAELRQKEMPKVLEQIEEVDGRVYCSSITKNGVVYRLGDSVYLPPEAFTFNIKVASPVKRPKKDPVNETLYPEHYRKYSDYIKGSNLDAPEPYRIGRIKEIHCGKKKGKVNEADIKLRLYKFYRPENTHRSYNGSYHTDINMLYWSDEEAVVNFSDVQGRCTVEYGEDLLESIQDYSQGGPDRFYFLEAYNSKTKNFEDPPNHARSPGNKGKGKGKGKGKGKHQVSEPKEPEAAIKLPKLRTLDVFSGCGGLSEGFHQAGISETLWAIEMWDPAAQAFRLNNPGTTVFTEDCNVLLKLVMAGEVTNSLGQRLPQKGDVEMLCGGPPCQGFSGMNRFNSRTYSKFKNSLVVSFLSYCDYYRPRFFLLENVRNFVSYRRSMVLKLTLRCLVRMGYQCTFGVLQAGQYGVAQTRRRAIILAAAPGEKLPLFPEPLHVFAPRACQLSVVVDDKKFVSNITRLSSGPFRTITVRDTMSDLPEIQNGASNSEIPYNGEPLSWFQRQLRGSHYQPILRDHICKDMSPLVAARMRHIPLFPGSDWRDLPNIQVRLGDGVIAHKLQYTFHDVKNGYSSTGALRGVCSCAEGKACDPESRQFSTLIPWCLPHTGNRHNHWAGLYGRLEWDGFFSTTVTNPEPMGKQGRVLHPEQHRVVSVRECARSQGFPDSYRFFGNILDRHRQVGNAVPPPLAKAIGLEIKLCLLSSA

Consider `CCc1c(C#N)c(SCc2ccc(N(C)S(C)(=O)=O)cc2)nc(N(C)CCNC)c1C#N` [GSK3830052], for which the IC50 on DNMT1 [1] is 110 ± 20 nM.
`Nc1ncn([C@H]2C[C@H](O)[C@@H](CO)O2)c(=O)n1` [DAC, decitabine, reference compound]: the “tumor growth inhibition relative to vehicle” value in the data set on MV4–11 xenograft (MV4–11, intraperitoneal three times weekly, not statistically significant) is on record as 57%; with SKM-1 xenograft (SKM-1, intraperitoneal three times weekly, not statistically significant), 18%. Besides, in data set [2], the “lowest dose with accumulation of γH2AX (DNA damage)” value amounted to 16 nM. For the same molecule, the “cell lines with negative growth–death index (GDI)” value in data set [3] (day 6) was determined as 80%. Also, in the data set with MV4–11 cells [4], the “concentration above which DNA hypomethylation and gene activation diminish” value is recorded as “above 350 nM”. Moreover, the “neutrophils, red blood cells, platelets” value in [5] (day 28, DAC intraperitoneal three times weekly) is given as “statistically significant decreases”. In addition, the “survival benefit over vehicle” value in data set [6] amounted to 13 days. Besides, the “onset of cell death (negative GDI)” value in the data set with MV4–11 cells [7] (MV4–11) came to 2 days.
On to `CCc1c(C#N)c(SC(C(N)=O)c2ccccc2)nc(N2CCC(N)CC2)c1C#N` (stereo not drawn) [GSK3685032], for which, in the data set with H1507Y mutant DNMT1, the “reduction in inhibition of H1507Y mutant versus wild-type DNMT1” value is given as more than 350 fold. In addition, the “dose giving clear tumor regression” value with MV4–11 xenograft (MV4–11, subcutaneous twice daily) was not below 30 mg/kg. Besides, the “animals maintaining tumor volumes ≤200 mm^3 while off drug” value in the data set with MV4–11 xenograft (MV4–11, ≥30 mg kg^−1, 4-week observation after dosing) is reported as not below 60%. Moreover, in data set [8], the IC50 was more than 10000 nM. The well tolerated dose entry in data set [9] was “at least 45 mg kg^−1”. In [2], the “effects on DNMT3A, DNMT3B or γH2AX” value is “no immediate effects”. Besides, in “Mouse pharmacokinetics”, the blood half-life is more than 1.8 h, the clearance entry is given as “low clearance” and the volume of distribution entry is listed as “moderate volume of distribution”. The IC50 in data set [3] (read-out: median growth IC50 (gIC50), day 6, median of panel) is 640 nM. Besides, the concentration for half-maximal inhibition (IC50) at kinases (n = 369) was more than 10000 nM. In the data set with MV4–11 cells [4], the “additional loss of global DNA methylation versus DAC” value was 13% and the “maximal response, loss of global DNA methylation” value is reported as 83%. Moreover, on Murine DNMT1 (731–1602), the “covalent binding to DNMT1” value is listed as “noncovalent”. Also, on DNMT1 in HepG2 cells, the “cellular target engagement (DNMT1 thermal stabilization)” value is “stabilization of DNMT1”. In addition, in data set [5] (day 28, 1 or 5 mg kg^−1), the “neutrophils, red blood cells, platelets” value is recorded as “no statistically significant changes”. In the data set on SKM-1 xenograft (SKM-1, subcutaneous twice daily), the “dose giving clear tumor regression” value was not below 30 mg/kg. In the data set on SKM-1 xenograft (SKM-1, ≥30 mg kg^−1, 4-week observation after dosing), the “animals maintaining tumor volumes ≤200 mm^3 while off drug” value is given as not below 60%. Moreover, in [6], the “mice surviving nearly 7 weeks after dosing ended” value came out at 50% and the “survival benefit over vehicle” value is more than 43 days. For the same molecule, the “onset of growth inhibition” value in the data set on MV4–11 cells [7] (AML lines, 6 d time course) was not below 3 days. The “maximal loss of DNA methylation in tumors” value in the data set with SKM-1 tumors was 46%.
Consider `O=C(O)C(Cc1c[nH]c2ccccc12)N1C(=O)c2ccccc2C1=O` (stereo not drawn) [RG-108], for which the IC50 in [10] is 12 nM.
On to `Cc1cc(Nc2ccc(NC(=O)c3ccc(Nc4ccnc5ccccc45)cc3)cc2)nc(N)n1` [SGI-1027], for which, in the data set with DNMT1 [11], the “activity against DNMT1” value is reported as “low μM activity”. Moreover, in the data set on DNMT3A, the “activity against DNMT3A” value is “low μM activity”. Besides, the cell growth result in the data set on MV4–11 cells [7] (MV4–11, day 6) is listed as “inhibited cell growth”.
On to `CCc1c(C#N)c(SC(C(N)=O)c2ccccc2)nc(N(C)C)c1C#N` (stereo not drawn) [GSK3484862], for which, in the data set with Gla1, the 50% inhibitory concentration (IC50) was more than 50000 nM. Also, the chemical stability result in [12] was “chemically stable”. Besides, the “nonspecific DNA binding” value in [13] (100 μM compound) is reported as “did not bind DNA nonspecifically”. Besides, the “Tm of hemi-methylated hairpin oligonucleotide” value in [13] (with DMSO or 100 μM compound) turned out to be 77.5 °C. At DNMT1 [14], the “reversibility of DNMT1 inhibition” value was “rapidly reversible inhibition”.
Consider `Nc1ncnc2c1ncn2[C@@H]1O[C@H](CSCC[C@H](N)C(=O)O)[C@@H](O)[C@H]1O` [SAH, S-adenosyl-L-homocysteine, reference compound], for which, in the data set on H1507Y mutant DNMT1, the “reduction in inhibition of H1507Y mutant versus wild-type DNMT1” value is reported as “not observed”.

B1: 12-bp hemi-methylated DNA with zebularine (dsDNA)
DNA 1: GAGGCCGCCTGC
DNA 2: GCAGGCGGCCTC
modifications: strand 1 C6 = 5-methylcytosine (M); strand 2 C6 = zebularine (Z, in place of target cytidine)
As to B1, the binding result with DNMT1 (729-1600) was “binds”.
